The list is not random: actives were taken first. Their share in the collection is about 1.5%.
CXCR6 block: CXCR6 receptor inhibitors, primary screen, cell-based, beta-arrestin, luminescence, CHO-K1 PathHunter, 1536-well; inhibition, % at 20 µM; 360,000 compounds, 0.36% hits; C-X-C chemokine receptor type 6 (Homo sapiens), O00574; AID 602244, 2012; in the data active = inhibition above about 34%, passing the limit was not always enough;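 also: antagonist mode with CXCL16 agonist at 10 nM final; 0% = 10 nM CXCL16 with DMSO and 100% = unstimulated wells without agonist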
Target sequence (O00574 whole entry, looked up): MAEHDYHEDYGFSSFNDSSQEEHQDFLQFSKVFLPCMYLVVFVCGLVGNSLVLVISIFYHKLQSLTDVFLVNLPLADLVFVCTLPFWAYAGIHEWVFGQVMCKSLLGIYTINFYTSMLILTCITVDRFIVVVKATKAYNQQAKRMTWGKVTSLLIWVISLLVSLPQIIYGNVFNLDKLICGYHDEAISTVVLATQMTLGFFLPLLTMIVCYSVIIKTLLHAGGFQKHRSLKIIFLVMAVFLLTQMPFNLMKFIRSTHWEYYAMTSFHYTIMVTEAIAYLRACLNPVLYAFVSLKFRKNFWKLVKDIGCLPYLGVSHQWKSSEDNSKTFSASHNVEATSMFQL
APJ antagonist: antagonists of human apelin receptor APJ, primary screen, CHO-K1 cells, beta-arrestin complementation, luminescence. P35414. inhibition, % at 20 µM. 330,000 compounds, 0.32% hits. AID 2521, 2010;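 active = inhibition above about 40% at 20 µM, limit read from the data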;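 also: cells challenged with 10 nM apelin-13 agonist together with compound; plate controls were apelin-13 plus DMSO wells for no effect and DMSO wells lacking apelin-13 for full effect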
EBI2 block: EBI2 receptor antagonists, beta-arrestin recruitment, primary screen, cell-based, luminescence, 7a,25-OHC stimulation, uHTS; G-protein coupled receptor 183 (Homo sapiens), P32249; 7a,25-OHC stimulated; inhibition, % at 5 µM; 360,000 compounds, 0.81% hits; AID 651636, 2012; in the data active = inhibition above about 38%;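 also: enzyme fragment complementation signal reports receptor beta-arrestin coupling in cells; 0% = agonist plus DMSO wells and 100% = wells without agonist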
APJ agonist: agonists of human apelin receptor APJ, primary screen, CHO-K1 cells, PathHunter beta-arrestin, luminescence | P35414 | 0% DMSO wells, 100% apelin | activation, % at 20 µM | 330,000 compounds, 0.11% hits | AID 2520, 2010;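 active = activation more than six SD over the plate average, tested at 20 µM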;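 also: 0% = DMSO alone and 100% = apelin-13 at 10 nM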
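Assay system: CHO-K1 APJ beta-arrestin complementation cell line / Compound: single test compound dose, 20 µM final, 1% DMSO / Times: overnight seeding, 90 min compound at 25 °C, 1 h detection / Technique: beta-gal luminescence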
CCR6 antagonist: CCR6 receptor antagonists, primary screen, cell-based, CHO-K1, luminescence, beta-arrestin, uHTS | AID 493098, 2011 | CHO-K1 CCR6 PathHunter beta-arrestin, CCL20-stimulated | 340,000 compounds, 0.49% hits | inhibition, % at 20 µM;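 active = compounds whose inhibition of the agonist-driven luminescence signal at 20 µM reaches about 50%, limit read from the data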;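 also: cells stimulated with CCL20 at 14 nM final; plate controls were DMSO with CCL20 for no effect and DMSO without agonist for full effect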
Active calls of the source: *; . = not tested or not shown.

SMILES	CXCR6 block	APJ antagonist	EBI2 block	APJ agonist	CCR6 antagonist
O=C(CCN1C(=O)c2ccccc2C1=O)Nc1ccccc1C(=O)N1CCOCC1	6	6	0	-2	-20
O=C(ONC1=NCCCCC1)c1cccc([N+](=O)[O-])c1	-27	-41	-16	6	-27
CCCC(=O)N(C1CC(C)C(C#N)(C#N)C1(C#N)C#N)N(C)C (stereo unspecified)	81*	32	30	-5	94*
O=C1c2cccc3c([N+](=O)[O-])ccc(c23)C(=O)N1c1nccs1	43*	27	15	0	73*
C=CCn1c(C)cc(C(=O)COC(=O)/C=C/c2c(C)nn(C3CCS(=O)(=O)C3)c2Cl)c1C (stereo unspecified)	1	-5	-7	1	3
C=C(CN(C)C)C(=O)c1ccc(C)cc1C	88*	.	10	.	108*
COc1ccc(NS(=O)(=O)c2cc([N+](=O)[O-])ccc2N/N=C/c2c(C)[nH]c3ccccc23)cc1	35	.	30	.	58*
COc1ccc(NC(=O)COC(=O)CN2C(=O)c3ccccc3C2=O)cc1	-1	32	-1	2	-8
N#C/C(=C\c1ccc(-c2ccccc2[N+](=O)[O-])o1)C(=O)Nc1nc(-c2cccs2)cs1	36	23	3	-6	51*
OCc1ccc(-c2cccc3nccn23)cc1	1	.	-14	.	.
COc1cc(/C=C2/C(=O)NN(c3ccc(Cl)cc3)C2=O)ccc1OC(=O)c1ccco1	50*	16	3	-4	72*
CCOc1ccc(NCC(=O)c2ccc(C)cc2)cc1	51*	6	-6	-2	68*
Cc1ccc2c(c1)c(C1=c3ccccc3=NC1=O)c(O)n2C	26	26	6	1	51*
Cc1c(C#N)c(O)n(CCO)c(=O)c1N=Nc1ccc(S(N)(=O)=O)cc1	31	32	6	-6	36
Cc1ccc(/C=C2\SC(N3CCCCC3)=NC2=O)cc1	12	2	81*	3	3
CCN(CC)C(=O)C1=C(C)N(CCCOC)C(=O)C(CC(=O)NCc2cccs2)C1 (stereo unspecified)	6	.	-10	.	.
Cn1c2ccc(F)cc2c2nnc(SCCN3CCOCC3)nc21	-2	18	1	-2	4
COc1cc(F)ccc1-c1csc(C(NC(C)=O)c2ccc(F)c(F)c2)n1 (stereo unspecified)	6	.	13	.	.
COc1cc2nc(Cl)nc(N3CCN(C)CC3)c2cc1OC	.	0	.	-3	.
NS(=O)(=O)c1ccc(NC(=O)c2ccc(F)cc2F)c(NC(=O)c2ccc(F)cc2F)c1	2	-3	-3	-1	51*
CCS(=O)(=O)N1CCN(C(=O)COc2ccc(-c3ccccc3)cc2)CC1	-4	-4	20	-4	-6
Cc1ccc2nsnc2c1NC(=O)CCl	-1	6	-6	-3	-5
CCOc1cc(CNC(C)(C)CO)cc(Br)c1OCc1ccc(Cl)cc1Cl	-6	-20	-21	-7	50*
Cc1cc(N(C)/N=C/c2ccccc2O)nc(-c2ccccc2O)n1	42*	12	13	-1	56*
CC1CCN(S(=O)(=O)c2cn(CC(=O)Nc3cccc(C#N)c3)cn2)CC1	-8	3	-6	-1	16
SMILES	CXCR6 block	APJ antagonist	EBI2 block	APJ agonist	CCR6 antagonist
C=CC(=O)N1C/C(=C/c2ccccc2)C(=O)/C(=C\c2ccccc2)C1	38*	.	39	.	64*
CC1=C(C(=O)N(C(C)C)C(C)C)CC(CC(=O)NCCN2CCOCC2)C(=O)N1CCCN1CCCC1=O (stereo unspecified)	3	.	-10	.	.
CCOc1ccc(/C=C2\SC(N3CCc4ccccc4C3)=NC2=O)cc1	14	15	65*	-1	-3
CCn1c(SCC(=O)N2CCC(C)CC2)nnc1-c1ccco1	7	0	5	-3	23
Cc1ccc2[nH]c(O)c(N=Nc3nc4ccccc4s3)c2c1	42*	30	18	-7	49
CC(C)N(C)c1ncnc2c1ncn2[C@H]1CN(Cc2ccccc2)C[C@@H](CO)O1	-6	.	16	.	.
CCN1C(=O)/C(=C2/C=Cc3ccccc3N2CC)SC1=S	21	16	5	-6	33
O=C(OCC(=O)N1CCN(C(=O)c2ccco2)CC1)c1cncc(Br)c1	-1	-17	-12	-4	-9
C#Cc1ccc([C@H]2C=C(C(=O)N3CCN(Cc4ccccc4)CC3)O[C@@H](OCC)[C@@H]2CCCO)cc1	10	0	56*	-4	13
CC1CCCCC1NC(=O)CN(C)S(=O)(=O)c1ccc2c(c1)CCC(=O)N2 (stereo unspecified)	-14	15	-4	-3	17
COc1ccc([C@H]2CC(=O)C=C(c3cc4ccccc4s3)C2)cc1	6	4	63*	-4	10
CCC(C)Sc1ccc(-c2nc3ccc(C)cn3c2NCc2ccccc2)cc1OC (stereo unspecified)	31	-68	69*	14	46
CCO[C@@H]1OC(C(=O)N2CCN(Cc3ccc4c(c3)OCO4)CC2)=C[C@H](c2ccc(Br)cc2)[C@H]1CCCO	36	-3	29	-12	51*
C=C1C(=O)O[C@H]2C[C@H]1[C@@H](OC(C)=O)C/C(C)=C/CC/C(C)=C\CC[C@]2(C)O	0	.	52*	.	3
Oc1[nH]c2ccccc2c1N=Nc1nc2ccccc2s1	28	37	14	-8	58*
CCN(CC)c1ccc(/C=C2\C(=O)c3ccc(C(=O)O)cc3C2=O)cc1	49*	.	24	.	74*
O=[N+]([O-])c1cccc(C=NNc2ccc3ccccc3n2)c1O	37*	.	-8	.	60*
Cc1cc(C)c2nc(SCC(=O)Nc3ccccc3N3CCOCC3)c(C#N)cc2c1	7	-17	40	-1	0
COC(=O)[C@H](Cc1ccccc1)NC(=O)/C=C/[C@H]1O[C@@H](n2ccc(=O)[nH]c2=O)[C@H](O)[C@@H]1O	-5	.	-11	.	.
Cc1cc(C(C)(C)C)oc1C(=O)O	-4	2	2	-3	-9
COC(=O)c1ccc(C)c(NC(=O)CCCN2C(=O)NC(C)(C)C2=O)c1	7	-9	-6	0	-2
CC(NO)C(C)(C)NO (stereo unspecified)	38	30	4	-7	58*

Assay outcomes from PubChem.
